Measured values published in ChEMBL document CHEMBL4266020, “Design, Synthesis, and Antifibrosis Activity in Liver of Nonsecosteroidal Vitamin D Receptor Agonists with Phenyl-pyrrolyl Pentane Skeleton” (J Med Chem, 2018).
Active and inactive are the calls of the source. The calls are words filed in the database; no cut-off is given here.

Experiments:
[1] = target: T1, Vitamin D3 receptor (Homo sapiens) (UniProt P11473); assay: Agonist activity at VDR in human LX2 cells assessed as inhibition of TGFbeta1-induced collagen-1 synthesis at 100 nM after 24 hrs by ELISA relative to 1,25(OH)2D3
T1 sequence (whole entry): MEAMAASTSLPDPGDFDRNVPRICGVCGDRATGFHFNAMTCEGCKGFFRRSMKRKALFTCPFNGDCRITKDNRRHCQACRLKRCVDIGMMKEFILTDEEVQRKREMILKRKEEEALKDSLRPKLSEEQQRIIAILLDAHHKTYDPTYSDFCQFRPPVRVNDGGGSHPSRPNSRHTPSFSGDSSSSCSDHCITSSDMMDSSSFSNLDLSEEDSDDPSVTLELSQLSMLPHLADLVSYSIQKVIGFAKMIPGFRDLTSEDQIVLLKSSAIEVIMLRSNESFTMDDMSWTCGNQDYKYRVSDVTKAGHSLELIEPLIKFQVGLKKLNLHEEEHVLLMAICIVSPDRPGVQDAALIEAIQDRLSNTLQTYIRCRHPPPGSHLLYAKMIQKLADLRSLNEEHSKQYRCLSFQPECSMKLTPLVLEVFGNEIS

[2] = target: T1, Vitamin D3 receptor (Homo sapiens); assay: Binding affinity to VDR ligand binding domain (unknown origin) at 100 nM by fluorescence polarization assay relative to 1,25(OH)2D3
[3] = Half life in Sprague-Dawley rat at 20 mg/kg, po by HPLC analysis; assay type: ADME, organism-based; details: in vivo
[4] = Oral bioavailability in Sprague-Dawley rat at 20 mg/kg by HPLC analysis; assay type: ADME, organism-based; details: in vivo
Mus musculus [5] = assay: Hepatoprotective activity against CCL4-induced liver damage in C57BL/6J mouse assessed as reduction in serum ALT levels at 20 ug/kg, po administered 5 times a week via gavage measured at 72 hrs post final CCl4 injection; assay type: functional, organism-based
How it was run: (§1)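 Same CCl4 mouse model (n=5; 0.5 mL/kg IP, 3×/week for 4 weeks; 20 µg/kg gavage 5×/week from day 20; sacrifice 72 h after last CCl4). Serum obtained by centrifugation at 3000 rpm for 15 min at 4°C. ALT, AST, TBA and calcium measured with commercial kits. Mean ± SD.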

Mus musculus [6] = assay: Antifibrotic activity in C57BL/6J mouse model of CCl4-induced liver fibrosis assessed as reduction in hydroxyproline levels in liver at 20 ug/kg, po administered 5 times a week via gavage measured at 72 hrs post final CCl4 injection; assay type: functional, organism-based
How it was run: (§2)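 Same CCl4 mouse model (n=5; 0.5 mL/kg IP in corn oil, 3×/week for 4 weeks; 20 µg/kg oral gavage 5×/week from day 20; sacrifice 72 h after last CCl4). Livers fixed in 4% paraformaldehyde for 24 h, paraffin-embedded, and cut into 5 µm sections. Sections stained with H&E (×100) or Masson's trichrome (×200). Hydroxyproline measured by kit.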

Mus musculus [7] = assay: Hepatoprotective activity against CCL4-induced liver damage in C57BL/6J mouse assessed as reduction in serum AST levels at 20 ug/kg, po administered 5 times a week via gavage measured at 72 hrs post final CCl4 injection; assay type: functional, organism-based
How it was run: as §1

Mus musculus [8] = assay: Hepatoprotective activity against CCL4-induced liver damage in C57BL/6J mouse assessed as reduction in serum TBA levels at 20 ug/kg, po administered 5 times a week via gavage measured at 72 hrs post final CCl4 injection; assay type: functional, organism-based
How it was run: as §1

[9] = target: T1, Vitamin D3 receptor (Homo sapiens); assay: Transactivation of VDR in human LX2 cells assessed as inhibition of TGFbeta1-induced ACTA2 mRNA expression at 100 nM after 24 hrs by Q-PCR analysis; assay type: cell-based
How it was run: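 LX-2 cells cultured with 100 nM compound for 24 h. ACTA2 mRNA measured by SYBR Green Q-PCR, normalized to U36B4 (human internal control).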

[10] = target: T1, Vitamin D3 receptor (Homo sapiens); assay: Transactivation of VDR (unknown origin) expressed in HEK293 cells co-transfected with human RXRalpha after 24 hrs by dual luciferase reporter gene assay; assay type: cell-based
How it was run: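 HEK293 cells at 85-90% confluence transfected per well with 140 ng TK-SPP×3-Luc reporter, 20 ng pCMX-Renilla, 30 ng pENTER-CMV-hRXRα and 100 ng pCMX-VDR. Compounds added 8 h after transfection. Dual-luciferase assay run 24 h later, firefly normalized to Renilla, three experiments.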

[11] = target: T1, Vitamin D3 receptor (Homo sapiens); assay: Transactivation of VDR in human LX2 cells assessed as inhibition of TGFbeta1-induced alpha-SMA protein levels at 100 nM after 24 hrs by Western blot analysis; assay type: cell-based
How it was run: (§3)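 LX-2 cells cultured 24 h with 100 nM compound in TGFβ1-treated cells. Proteins separated on 10% SDS-PAGE, transferred to PVDF, and α-SMA or collagen I bands detected by infrared scanning.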

[12] = target: T1, Vitamin D3 receptor (Homo sapiens); assay: Transactivation of VDR in human LX2 cells assessed as inhibition of TGFbeta1-induced collagen 1 protein levels at 100 nM after 24 hrs by Western blot analysis; assay type: cell-based
How it was run: as §3

Mus musculus [13] = assay: Antifibrotic activity in C57BL/6J mouse model of CCl4-induced liver fibrosis assessed as decrease in alpha-SMA expression in liver at 20 ug/kg, po administered 5 times a week via gavage measured at 72 hrs post final CCl4 injection by Q-PCR analysis; assay type: functional, organism-based
Mus musculus [14] = assay: Induction of serum calcium levels in CCL4-induced C57BL/6J mouse liver damage model at 20 ug/kg, po administered 5 times a week via gavage measured at 72 hrs post final CCl4 injection; assay type: organism-based; details: in vivo, 0.02 mg/kg
How it was run: as §1

Mus musculus [15] = assay: Effect on Trpv6 mRNA expression in CCL4-induced C57BL/6J mouse liver damage model at 20 ug/kg, po via gavage measured on day 3 and 7 by Q-PCR analysis; assay type: ADME, organism-based; details: in vivo, 0.02 mg/kg
Mus musculus [16] = assay: Antifibrotic activity in C57BL/6J mouse model of CCl4-induced liver fibrosis assessed as reduction in COL1A1 mRNA expression in liver at 20 ug/kg, po administered 5 times a week via gavage measured at 72 hrs post final CCl4 injection by Q-PCR analysis; assay type: functional, organism-based
Homo sapiens [17] = species on record: Homo sapiens; assay: Inhibition of TGFbeta1-mediated collagen-1 activation in human LX2 cells at 100 nM after 24 hrs in presence of VDR siRNA by Western blot analysis; assay type: functional, cell-based
How it was run: (§4)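 LX-2 cells transfected with VDR-directed or scrambled siRNA (50 nM, Lipofectamine 2000), cultured 24 h, then treated 24 h with 100 nM compound, TGFβ1 (1 ng/mL), or both. VDR, α-SMA and collagen I measured by western blot (10% SDS-PAGE, PVDF).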

Mus musculus [18] = assay: Antifibrotic activity in C57BL6/J mouse model of CCl4-induced liver fibrosis assessed as reduction in collagen accumulation in liver at 20 ug/kg, po administered 5 times a week via gavage measured at 72 hrs post final CCl4 injection by Masson's trichrome-staining based assay; assay type: functional, organism-based; details: C57BL/6J
How it was run: as §2

Mus musculus [19] = assay: Antifibrotic activity in C57BL/6J mouse model of CCl4-induced liver fibrosis assessed as decrease in alpha-SMA expression in liver at 20 ug/kg, po administered 5 times a week via gavage measured at 72 hrs post final CCl4 injection by IHC-staining based assay; assay type: functional, organism-based
Mus musculus [20] = assay: Antifibrotic activity in C57BL/6J mouse model of CCl4-induced liver fibrosis assessed as reduction in collagen accumulation in liver at 20 ug/kg, po administered 5 times a week via gavage measured at 72 hrs post final CCl4 injection by hematoxylin-eosin staining based assay; assay type: functional, organism-based
How it was run: as §2

[21] = target: T1, Vitamin D3 receptor (Homo sapiens); assay: Agonist activity at VDR in human LX2 cells assessed as upregulation of TGFbeta1-induced CYP24A1 mRNA expression after 24 hrs by Q-PCR method; assay type: cell-based
Mus musculus [22] = assay: Antifibrotic activity in C57BL/6J mouse model of CCl4-induced liver fibrosis assessed as increase in CYP24A1 expression in liver at 20 ug/kg, po administered 5 times a week via gavage measured at 72 hrs post final CCl4 injection by Q-PCR analysis; assay type: functional, organism-based
Homo sapiens [23] = species on record: Homo sapiens; assay: Inhibition of TGFbeta1-mediated alphaSMA expression in human LX2 cells at 100 nM after 24 hrs in presence of VDR siRNA by Western blot analysis; assay type: functional, cell-based
How it was run: as §4

CCCCCNC(=O)c1cc(C(CC)(CC)c2ccc(OCC(O)CO)c(C)c2)cn1CC (stereo unspecified)
collagen-1 synthesis inhibition relative to 1,25(OH)2D3 (%) [1]: 51%
Activity [2]: 16%

CCn1cc(C(CC)(CC)c2ccc(OC(=O)CCN)c(C)c2)cc1C(=O)NCC(C)(C)O
collagen-1 synthesis inhibition relative to 1,25(OH)2D3 (%) [1]: 66%
Activity [2]: 22%

CCn1cc(C(CC)(CC)c2ccc(OCCCC(=O)O)c(C)c2)cc1C(=O)NCC(C)(C)O
collagen-1 synthesis inhibition relative to 1,25(OH)2D3 (%) [1]: 112%
Activity [2]: 32%

C=C1/C(=C\C=C2/CCC[C@]3(C)[C@@H]([C@H](C)CCCC(C)(C)O)CC[C@@H]23)C[C@@H](O)C[C@@H]1O [CALCITRIOL]
half-life [3]: 7.55 h
bioavailability [4]: 30.8%
Activity (Mus musculus [5]): Active
Activity (Mus musculus [6]): Active
Activity (Mus musculus [7]): Active
Activity (Mus musculus [8]): Active

CCn1cc(C(CC)(CC)c2ccc(OCCCCC(=O)O)c(C)c2)cc1C(=O)NCC(C)(C)O
collagen-1 synthesis inhibition relative to 1,25(OH)2D3 (%) [1]: 90%
Activity [2]: 30%

CCn1c(C(=O)NCC(C)(C)C)ccc1C(CC)(CC)c1ccc(OCC(O)CO)c(C)c1 (stereo unspecified)
inhibition [9]: inactive
Activity [10]: Dose-dependent effect
Activity [2]: 45%

CCn1c(C(=O)NCC(F)(F)F)ccc1C(CC)(CC)c1ccc(OCC(O)CO)c(C)c1 (stereo unspecified)
collagen-1 synthesis inhibition relative to 1,25(OH)2D3 (%) [1]: 135%
Activity [2]: 37%

CCCCCNC(=O)c1ccc(C(CC)(CC)c2ccc(OCC(O)CO)c(C)c2)n1CC (stereo unspecified)
collagen-1 synthesis inhibition relative to 1,25(OH)2D3 (%) [1]: 70%
Activity [2]: 21%

CCn1cc(C(CC)(CC)c2ccc(OC(=O)[C@H](C)N)c(C)c2)cc1C(=O)NCC(C)(C)O
collagen-1 synthesis inhibition relative to 1,25(OH)2D3 (%) [1]: 73%
Activity [2]: 20%

CCn1cc(C(CC)(CC)c2ccc(OC(=O)CCC(=O)O)c(C)c2)cc1C(=O)NCC(C)(C)O
collagen-1 synthesis inhibition relative to 1,25(OH)2D3 (%) [1]: 80%
Activity [2]: 30%

C=C1/C(=C\C=C2/CCC[C@]3(C)[C@@H]([C@H](C)/C=C/[C@@H](O)C4CC4)CC[C@@H]23)C[C@@H](O)C[C@@H]1O
collagen-1 synthesis inhibition relative to 1,25(OH)2D3 (%) [1]: 95%
Activity (Mus musculus [5]): Active
Activity (Mus musculus [6]): Active
Activity [2]: 93%
Activity (Mus musculus [7]): Active
Activity (Mus musculus [8]): Active

CCn1c(C(=O)NCC(C)(C)O)ccc1C(CC)(CC)c1ccc(OCC(O)CO)c(C)c1 (stereo unspecified)
inhibition [9]: inactive
collagen-1 synthesis inhibition relative to 1,25(OH)2D3 (%) [1]: 150%
Activity [10]: Dose-dependent effect
Activity [2]: 43%

CCn1cc(C(CC)(CC)c2ccc(OCC(O)CO)c(C)c2)cc1C(=O)NCC(F)(F)F (stereo unspecified)
collagen-1 synthesis inhibition relative to 1,25(OH)2D3 (%) [1]: 133%
Activity [10]: Dose-dependent effect
inhibition [11]: Active
Activity [2]: 39%
inhibition [12]: Active

CCn1cc(C(CC)(CC)c2ccc(OCC(O)CO)c(C)c2)cc1C(=O)NCC(C)(C)O (stereo unspecified)
inhibition [9]: Active
Activity (Mus musculus [13]): Active
Activity (Mus musculus [14]): Non-Toxic
Activity (Mus musculus [15]): Non-Toxic
Activity (Mus musculus [16]): Active
half-life [3]: 6.57 h
bioavailability [4]: 29.3%
Activity [10]: Dose-dependent effect
inhibition (Homo sapiens [17]): inactive
inhibition [11]: Active
Activity (Mus musculus [5]): Active
Activity (Mus musculus [6]): Active
Activity [2]: 62%
Activity (Mus musculus [18]): Active
Activity (Mus musculus [7]): Active
Activity (Mus musculus [19]): Active
Activity (Mus musculus [20]): Active
Activity [21]: Active
Activity (Mus musculus [22]): Active
inhibition (Homo sapiens [23]): inactive
Activity (Mus musculus [8]): Active
inhibition [12]: Active

CCn1cc(C(CC)(CC)c2ccc(OCC(O)CO)c(C)c2)cc1C(=O)NCC(C)(C)C (stereo unspecified)
collagen-1 synthesis inhibition relative to 1,25(OH)2D3 (%) [1]: 119%
Activity [2]: 31%

CCn1c(C(=O)NCC2CC2)ccc1C(CC)(CC)c1ccc(OCC(O)CO)c(C)c1 (stereo unspecified)
collagen-1 synthesis inhibition relative to 1,25(OH)2D3 (%) [1]: 71%
Activity [2]: 27%
